Reference: ChEMBL document CHEMBL1938370, “Structure-activity relationship studies of sulfonylpiperazine analogues as novel negative allosteric modulators of human neuronal nicotinic receptors” (J Med Chem, 2011)
Activity calls are given as the source filed them. No cut-off for these calls is given here.

Key:
[1] = target: T1, Neuronal acetylcholine receptor; alpha3/beta4 (Homo sapiens, UniProt P30926+P32297); assay: Agonist activity at human nAChR alpha3beta4 expressed in HEK ts201 cells assessed as increase in calcium mobilization at 30 uM measured every 1.5 sec by fluorescence analysis; format: functional, cell-based
[2] = target: T2, Neuronal acetylcholine receptor; alpha4/beta2 (Homo sapiens, UniProt P17787+P43681); assay: Agonist activity at human nAChR alpha4beta2 expressed in HEK ts201 cells assessed as increase in calcium mobilization at 30 uM measured every 1.5 sec by fluorescence analysis; format: functional, cell-based
[3] = target: T2, Neuronal acetylcholine receptor; alpha4/beta2; assay: Negative allosteric modulation of human nAChR alpha4beta2 expressed in HEK ts201 cells assessed as inhibition of epibatidine-induced calcium mobilization measured every 1.5 sec by fluorescence analysis; format: cell-based
Outline: (§1)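 HEK ts201 cells stably expressing human α4β2 or α3β4 nAChRs were plated on poly-L-ornithine-coated wells at 2.0–2.3 × 10^5 cells/well and used ~24 h later. They were washed with HEPES-buffered Krebs and loaded with 50% Calcium 5 NW dye for 1 h at 24 °C in the dark. Test compound was given at 6 concentrations across 0.1–100 µM, with final DMSO 1% at the top concentration. The agonist was 1 µM epibatidine, and fluorescence (ex 485/em 525 nm) was read every ~1.5 s.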

[4] = target: T1, Neuronal acetylcholine receptor; alpha3/beta4; assay: Negative allosteric modulation of human nAChR alpha3beta4 expressed in HEK ts201 cells assessed as decrease in epibatidine-induced calcium mobilization up to 100 uM measured every 1.5 sec by fluorescence analysis; format: cell-based; outline: as §1
[5] = target: T2, Neuronal acetylcholine receptor; alpha4/beta2; assay: Negative allosteric modulation of human nAChR alpha4beta2 expressed in HEK ts201 cells assessed as decrease in epibatidine-induced calcium mobilization up to 100 uM measured every 1.5 sec by fluorescence analysis; format: cell-based; outline: as §1
[6] = target: T1, Neuronal acetylcholine receptor; alpha3/beta4; assay: Negative allosteric modulation of human nAChR alpha3beta4 expressed in HEK ts201 cells assessed as inhibition of epibatidine-induced calcium mobilization measured every 1.5 sec by fluorescence analysis; format: cell-based; outline: as §1
[7] = target: T2, Neuronal acetylcholine receptor; alpha4/beta2; assay: Relative selectivity, ratio of IC50 for human nAChR alpha3beta4 expressed in HEK ts201 cells to IC50 for human nAChR alpha4beta2 expressed in HEK ts201 cells; format: cell-based
[8] = target: T2, Neuronal acetylcholine receptor; alpha4/beta2; assay: Noncompetitive inhibition of human nAChR alpha4beta2 expressed in HEK ts201 cells assessed as inhibition of epibatidine-induced calcium mobilization at 30 uM measured every 1.5 sec by fluorescence analysis; format: cell-based
Outline: (§2)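 Epibatidine concentration-response curves were run with and without 30 µM modulator in HEK ts201 cells expressing human α4β2 or α3β4 nAChRs. Cells were loaded with Calcium 5 NW dye for 1 h at 24 °C in HEPES-buffered Krebs, and fluorescence (ex 485/em 525 nm) was monitored every ~1.5 s.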

[9] = target: T1, Neuronal acetylcholine receptor; alpha3/beta4; assay: Noncompetitive inhibition of human nAChR alpha3beta4 expressed in HEK ts201 cells assessed as inhibition of epibatidine-induced calcium mobilization at 30 uM measured every 1.5 sec by fluorescence analysis; format: cell-based; outline: as §2
[10] = target: T2, Neuronal acetylcholine receptor; alpha4/beta2; assay: Negative allosteric modulation of human nAChR alpha4beta2 expressed in HEK ts201 cells assessed as inhibition of epibatidine-induced calcium mobilization at 0.1 to 100 uM measured every 1.5 sec by fluorescence analysis; format: cell-based; outline: as §1
[11] = target: T1, Neuronal acetylcholine receptor; alpha3/beta4; assay: Negative allosteric modulation of human nAChR alpha3beta4 expressed in HEK ts201 cells assessed as inhibition of epibatidine-induced calcium mobilization at 0.1 to 100 uM measured every 1.5 sec by fluorescence analysis; format: cell-based; outline: as §1

T1 sequence (P30926 whole entry): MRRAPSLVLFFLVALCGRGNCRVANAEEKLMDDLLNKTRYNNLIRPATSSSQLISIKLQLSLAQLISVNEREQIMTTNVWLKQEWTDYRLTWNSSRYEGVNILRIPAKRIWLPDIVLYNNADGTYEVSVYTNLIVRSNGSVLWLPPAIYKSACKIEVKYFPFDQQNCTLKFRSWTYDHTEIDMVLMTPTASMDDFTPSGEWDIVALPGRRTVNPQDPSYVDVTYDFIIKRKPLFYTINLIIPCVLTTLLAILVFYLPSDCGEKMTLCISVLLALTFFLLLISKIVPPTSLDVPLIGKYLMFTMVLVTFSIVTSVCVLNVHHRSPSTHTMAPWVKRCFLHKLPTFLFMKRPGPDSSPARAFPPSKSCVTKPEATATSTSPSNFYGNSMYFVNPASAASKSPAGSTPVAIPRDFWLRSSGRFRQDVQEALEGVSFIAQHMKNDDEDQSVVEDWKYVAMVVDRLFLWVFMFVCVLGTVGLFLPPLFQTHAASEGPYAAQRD
T1 sequence (P32297 whole entry): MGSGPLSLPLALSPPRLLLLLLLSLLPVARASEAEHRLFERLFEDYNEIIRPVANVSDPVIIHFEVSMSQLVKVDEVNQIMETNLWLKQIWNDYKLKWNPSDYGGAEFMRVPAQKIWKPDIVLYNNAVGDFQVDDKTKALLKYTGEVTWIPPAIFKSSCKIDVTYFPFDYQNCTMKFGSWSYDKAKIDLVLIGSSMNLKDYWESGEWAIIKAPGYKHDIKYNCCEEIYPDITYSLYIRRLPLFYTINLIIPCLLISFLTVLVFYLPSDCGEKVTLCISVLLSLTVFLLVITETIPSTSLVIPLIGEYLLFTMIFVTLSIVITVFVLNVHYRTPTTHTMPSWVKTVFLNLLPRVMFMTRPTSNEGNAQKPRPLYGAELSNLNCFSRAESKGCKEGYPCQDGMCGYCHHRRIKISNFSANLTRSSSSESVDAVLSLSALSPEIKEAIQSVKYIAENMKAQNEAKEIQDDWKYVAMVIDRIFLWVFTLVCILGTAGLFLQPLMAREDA
T2 sequence (P17787 whole entry): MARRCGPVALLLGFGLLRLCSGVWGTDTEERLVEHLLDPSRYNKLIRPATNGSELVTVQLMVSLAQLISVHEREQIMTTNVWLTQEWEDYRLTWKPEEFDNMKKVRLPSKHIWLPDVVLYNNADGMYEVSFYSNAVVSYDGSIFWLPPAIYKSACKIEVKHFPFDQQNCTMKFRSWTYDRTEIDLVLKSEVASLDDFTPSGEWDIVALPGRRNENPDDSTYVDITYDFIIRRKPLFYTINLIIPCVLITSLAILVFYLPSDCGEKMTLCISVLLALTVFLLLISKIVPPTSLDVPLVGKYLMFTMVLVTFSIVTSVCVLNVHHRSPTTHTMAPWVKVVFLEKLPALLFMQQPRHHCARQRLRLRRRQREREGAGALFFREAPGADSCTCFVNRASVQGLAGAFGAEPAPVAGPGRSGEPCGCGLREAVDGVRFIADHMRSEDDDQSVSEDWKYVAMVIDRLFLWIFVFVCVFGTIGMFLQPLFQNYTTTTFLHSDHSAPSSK
T2 sequence (P43681 whole entry): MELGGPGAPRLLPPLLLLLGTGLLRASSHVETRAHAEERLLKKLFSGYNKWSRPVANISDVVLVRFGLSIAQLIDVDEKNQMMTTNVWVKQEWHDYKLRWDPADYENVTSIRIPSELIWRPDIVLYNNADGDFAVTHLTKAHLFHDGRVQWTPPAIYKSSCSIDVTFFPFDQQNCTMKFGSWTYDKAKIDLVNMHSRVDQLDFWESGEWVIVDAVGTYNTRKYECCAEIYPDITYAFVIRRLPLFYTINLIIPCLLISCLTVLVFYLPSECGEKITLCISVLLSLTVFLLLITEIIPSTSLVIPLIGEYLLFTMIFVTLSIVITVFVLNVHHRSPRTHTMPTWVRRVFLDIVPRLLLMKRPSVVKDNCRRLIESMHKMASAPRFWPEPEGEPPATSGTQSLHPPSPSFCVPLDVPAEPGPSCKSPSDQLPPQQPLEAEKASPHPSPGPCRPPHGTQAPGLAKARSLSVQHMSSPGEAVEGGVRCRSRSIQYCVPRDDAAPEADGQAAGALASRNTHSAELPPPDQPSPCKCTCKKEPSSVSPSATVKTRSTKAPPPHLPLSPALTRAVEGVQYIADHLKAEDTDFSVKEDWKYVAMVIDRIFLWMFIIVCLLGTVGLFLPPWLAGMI

SMILES	Activity [1]	Activity [2]	IC50 [3]	IC50 [6]	further results
O=C(CN1CCN(S(=O)(=O)c2ccccc2F)CC1)Nc1cc[nH]n1	inactive	inactive			
O=C(CN1CCN(S(=O)(=O)c2cccnc2)CC1)Nc1ccn[nH]1			83 µM		IC50 [4]: > 100 µM
COc1ccc(NC(=O)CN2CCN(S(=O)(=O)c3cccnc3)CC2)cc1	inactive	inactive		95 µM	IC50 [5]: > 100 µM
COc1ccc(NC(=O)CN2CCN(S(=O)(=O)c3ccccc3F)CC2)cc1	inactive	inactive	17.1 µM	19.1 µM	Ratio IC50 [7]: 1.1
O=C(CN1CCN(S(=O)(=O)c2ccc(F)cc2)CC1)Nc1cc[nH]n1	inactive	inactive			
O=C(CN1CCN(S(=O)(=O)c2ccc(F)cc2)CC1)Nc1ccc2[nH]ncc2c1	inactive	inactive			
O=C(CN1CCN(S(=O)(=O)c2ccccc2F)CC1)Nc1ccn[nH]1					IC50 [5]: > 100 µM; IC50 [4]: > 100 µM
O=C(CN1CCN(S(=O)(=O)c2ccc(F)cc2)CC1)Nc1ccccc1	inactive	inactive			
O=C(CN1CCN(S(=O)(=O)c2ccccc2)CC1)Nc1ccccc1	inactive	inactive	9.6 µM	16.4 µM	
O=C(CN1CCN(S(=O)(=O)c2ccc(F)cc2)CC1)Nc1ccccc1F	inactive	inactive			inhibition [8]: Active; inhibition [9]: Active
COc1ccc(S(=O)(=O)N2CCN(CC(=O)Nc3ccccc3F)CC2)cc1	inactive	inactive	13.4 µM	15.4 µM	
COc1ccc(NC(=O)CN2CCN(S(=O)(=O)c3ccc(F)cc3)CC2)cc1	inactive	inactive			
O=C(CN1CCN(S(=O)(=O)c2ccc(F)cc2)CC1)Nc1ccc(F)cc1	inactive	inactive			
COc1ccc(S(=O)(=O)N2CCN(CC(=O)Nc3ccc(F)cc3)CC2)cc1	inactive	inactive	23.6 µM	17.1 µM	
O=C(CN1CCN(S(=O)(=O)c2ccccc2F)CC1)Nc1ccc(F)cc1	inactive	inactive	8 µM	13.6 µM	
O=C(CN1CCN(S(=O)(=O)c2ccccc2F)CC1)Nc1ccccc1F	inactive	inactive			Ratio IC50 [7]: 12
O=C(CN1CCN(S(=O)(=O)c2ccccc2F)CC1)Nc1ccc(C(=O)O)cc1	inactive	inactive			IC50 [5]: > 100 µM; IC50 [4]: > 100 µM
O=C(CN1CCN(S(=O)(=O)c2cccnc2)CC1)Nc1ccccc1F	inactive	inactive	20.3 µM	49.6 µM	
O=C(CN1CCN(S(=O)(=O)c2ccccc2F)CC1)Oc1ccccc1-c1ccccc1	inactive	inactive	20.9 µM	23.5 µM	
COC(=O)c1ccc(NC(=O)CN2CCN(S(=O)(=O)c3ccccc3F)CC2)cc1	inactive	inactive	12.4 µM	11.2 µM	
O=C(CN1CCN(S(=O)(=O)c2cccnc2)CC1)Nc1cc[nH]n1	inactive	inactive			
O=C(CN1CCN(S(=O)(=O)c2ccccc2)CC1)Nc1ccccc1F	inactive	inactive	4.1 µM	4.6 µM	
O=C(CN1CCN(S(=O)(=O)c2ccc(F)cc2)CC1)Oc1ccccc1-c1ccccc1	inactive	inactive	12.2 µM	23.8 µM	
O=S(=O)(c1ccc(F)cc1)N1CCNCC1					Activity [10]: inactive; Activity [11]: inactive
